Experiment [1] concerns AGS. The experiment is described as follows: Cytotoxicity against human AGS cells after 48 hrs by MTT assay. The format is functional, cell-based. The essentials: (§1)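 Cells seeded at 1.0 × 10^4 to 3.5 × 10^4 per well and incubated 24 h at 37 °C under 5% CO2. Exposed to a range of compound concentrations for 48 h, washed, then given MTT for 2 h and lysed. Absorbance read at 560 nm 45 min after lysis; IC50 from probit analysis. Cycloheximide as positive control.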

A further experiment concerns MCF7. Kind of experiment: Cytotoxicity against human MCF7 cells after 48 hrs by MTT assay. In kind it is functional, cell-based. As to conditions: MCF7, 48 h. The essentials:
as §1
For orientation: Formazan colour is commonly taken as a measure of viable cells.

A further experiment deals with MDA-MB-231. Kind of experiment: Cytotoxicity against human MDA-MB-231 cells after 48 hrs by MTT assay. In kind it is functional, cell-based. As to conditions: MDA-MB-231, 48 h. The essentials: as §1
The subject of experiment [2] is AGS. Kind of experiment: Induction of apoptosis in human AGS cells assessed as early apoptosis level at 15 ug/mL after 24 hrs by Annexin V-FITC apoptosis assay. In kind it is functional. The method, boiled down:
(§2)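 Cells plated at 40 × 10^4 per well, grown 24 h at 37 C in 5% CO2, then exposed to compound at 15 μg/mL for the stated time. Harvested by rapid trypsinisation, pelleted, resuspended in binding buffer (0.1 M Hepes/NaOH, 1.4 M NaCl, 25 mM CaCl2). Stained with FITC-annexin V and PI for 15 min, dark, room temperature. Flow cytometry within 1 h; early apoptosis scored as AV+/PI−. Untreated cells as negative control, cycloheximide 150 μg/mL as positive control.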

For the next experiment, the system named is NIH3T3. Kind of experiment: Cytotoxicity against mouse NIH/3T3 cells after 48 hrs by MTT assay. The format is functional, cell-based. Particulars: NIH3T3, 48 h. The method, boiled down:
as §1

For a further experiment, the system named is HT-29. The experiment is described as follows: Cytotoxicity against human HT-29 cells after 48 hrs by MTT assay. The format is functional, cell-based. Particulars: HT-29, 48 h. The method, boiled down: as §1
For experiment [3], the system named is AGS. The experiment is described as follows: Induction of apoptosis in human AGS cells assessed as early apoptosis level at 15 ug/mL after 48 hrs by Annexin V-FITC apoptosis assay. In kind it is functional. The essentials: as §2
In experiment [4] the test system is AGS. The experiment is described as follows: Induction of apoptosis in human AGS cells assessed as early apoptosis level at 150 ug/mL after 48 hrs by Annexin V-FITC apoptosis assay. The format is functional, cell-based. The essentials: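 AGS cells seeded at 40 × 10^4 per well and incubated 24 h at 37 °C under 5% CO2. Treated 24 and 48 h with test compound at 15 μg/mL, or cycloheximide at 150 μg/mL as positive control; untreated cells as negative control. Trypsinized, pelleted, then resuspended in binding buffer (0.1 M Hepes/NaOH, 1.4 M NaCl, 25 mM CaCl2). Stained with FITC-annexin V plus PI for 15 min, dark, room temperature. Flow cytometry within 1 h; early apoptosis counted as AV+/PI−.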

The IC50 is the concentration that inhibits the measured activity by half. The low end stands for inhibition by little substance, the high end for a need for much substance.

Active and inactive are the calls of the source. No cut-off for these calls is given here.

For the compound `Cc1cc2c(c(C)c1CCOS(=O)(=O)O)C(=O)[C@@H](C)[C@@H]2O`, the half-maximal inhibitory concentration (IC50) with AGS [1] was 23.9 µM; in the experiment on MCF7, 64.4 µM; with MDA-MB-231, > 100 µM; with NIH3T3, 46.8 µM; in the experiment on HT-29 it was 68.8 µM. Further, the Activity with AGS [2] amounted to 6.8%; in the experiment with AGS [3], 25.2%.
Take `C[C@@H]1C[C@@H]([C@H](O)CC2CC(=O)NC(=O)C2)C(=O)[C@@H](C)C1` [CYCLOHEXIMIDE]: the IC50 with AGS [1] was 3.6 µM; in the experiment with MCF7, > 100 µM; with MDA-MB-231, 1.2 µM; in the experiment with NIH3T3, 1.1 µM; with HT-29, 12.8 µM. For the same compound, in the experiment on AGS [4], the outcome was Active.
